KCNK3 inh = human KCNK3 channel inhibitors, primary screen, CHO cells, FluxOR thallium flux, B-score; FluxOR fluorescence; active compounds read low; B-score at 10 µM; actives 0.84% (n = 340,000); AID 602410, 2012;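 active = B-score under library mean minus 4 SD, starting fluorescence ratio at most library mean plus 5 SD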;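 note: more negative B-score means stronger inhibition of thallium flux through KCNK3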
Target sequence (O14649 whole entry, looked up): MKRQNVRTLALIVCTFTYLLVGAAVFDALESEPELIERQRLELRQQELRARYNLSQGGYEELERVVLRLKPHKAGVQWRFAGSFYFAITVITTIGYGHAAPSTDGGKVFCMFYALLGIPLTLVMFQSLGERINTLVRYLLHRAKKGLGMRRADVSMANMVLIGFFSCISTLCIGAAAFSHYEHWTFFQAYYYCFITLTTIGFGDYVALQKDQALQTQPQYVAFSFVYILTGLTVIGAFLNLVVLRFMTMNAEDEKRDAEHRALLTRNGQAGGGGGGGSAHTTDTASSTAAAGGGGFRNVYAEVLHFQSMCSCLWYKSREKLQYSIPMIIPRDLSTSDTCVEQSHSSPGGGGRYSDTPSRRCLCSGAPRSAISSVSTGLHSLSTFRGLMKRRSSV
hERG rescue = hERG rescue from dofetilide block, primary screen, cell-based, CHO-hERG, FluxOR thallium flux, dofetilide IC70; dofetilide IC70 present; actives 0.51% (n = 310,000); activation (rescue from dofetilide block), less the hit threshold, % at 10 µM;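 active = activation above the mean of controls blocked by dofetilide plus 5 SD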;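 note: thallium influx through hERG after potassium depolarization seen as dye fluorescence rise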
KCNK9 block = KCNK9 potassium channel inhibitors, primary screen, HEK293 cells, thallium flux; Potassium channel subfamily K member 9 (Homo sapiens), Q9NPC2; FluxOR thallium flux fluorescence; active compounds read low; B-score at 10 µM; actives 1.2% (n = 310,000); AID 488922, 2010;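 active = ratio B-score over 3 SD below the library mean, with starting fluorescence within 5 SD of its mean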;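 note: negative B-score means less thallium flux so channel inhibition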
Target sequence (Q9NPC2 whole entry, looked up): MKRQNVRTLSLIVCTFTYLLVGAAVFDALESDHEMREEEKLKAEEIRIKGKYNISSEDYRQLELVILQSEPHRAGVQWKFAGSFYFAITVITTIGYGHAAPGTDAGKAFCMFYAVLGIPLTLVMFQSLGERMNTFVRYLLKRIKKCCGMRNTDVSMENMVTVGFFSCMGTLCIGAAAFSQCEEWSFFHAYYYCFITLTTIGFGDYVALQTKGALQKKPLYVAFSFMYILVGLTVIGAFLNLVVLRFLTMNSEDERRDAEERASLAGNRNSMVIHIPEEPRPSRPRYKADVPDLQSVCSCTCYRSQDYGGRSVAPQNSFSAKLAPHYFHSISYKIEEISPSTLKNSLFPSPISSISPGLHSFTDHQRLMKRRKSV
KCNQ1 act = potentiators or activators of KCNQ1 channel, primary screen, cell-based, thallium flux, high-throughput; Potassium voltage-gated channel subfamily KQT member 1 (Homo sapiens), P51787; CHO-K1 KCNQ1, thallium flux FluxOR fluorescence; active compounds read high; AID 2648, 2010; B-score at 10 µM; actives 0.35% (n = 310,000);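 active = fluorescence ratio B-score, a plate-corrected score, at least three library SD, with initial intensity B-score within 5 SD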
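Schedule – 37 °C overnight plating, 90-min dark dye load, 20-min compound pretreatment · System – stable KCNQ1 CHO-K1 line · Probe or stimulus – thallium- and potassium-containing depolarizing buffer · Measured by – kinetic FluxOR fluorescence, 10 s baseline plus 110 s post-stimulus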
PHOSPHO1 inh = PubChem AID 1565; Phosphoethanolamine/phosphocholine phosphatase (Homo sapiens), Q8TCT1; actives 1.1% (n = 290,000); recombinant PHOSPHO1, absorbance phosphatase assay; inhibition, % at 13.3 µM; in the data active = inhibition above about 60%
KCNQ1 block = inhibitors of human KCNQ1 channel, primary screen, cell-based, thallium flux, high-throughput; Potassium voltage-gated channel subfamily KQT member 1 (Homo sapiens), P51787; CHO-K1 KCNQ1, FluxOR thallium flux fluorescence; active compounds read high; B-score at 10 µM; actives 1.3% (n = 310,000); AID 2642, 2010;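 active = compounds whose thallium flux B-score, printed positive for inhibition, exceeds three library SD while starting fluorescence stays within three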;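 note: channel opened by potassium depolarization with thallium stimulus after 20 min compound exposure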
KCNQ1 block val = KCNQ1 potassium channel inhibitors, confirmation, cell-based, Tl flux, duplicate | AID 588353, 2011 | actives 93% (n = 1,600) | inhibition, % at 10 µM | KCNQ1 cell line, FluxOR thallium flux fluorescence | shares compounds with KCNQ1 block;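 active = primary screen active, with duplicate mean exceeding buffer control mean plus 3 SD of buffer wells, cut at about 28% in these data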
CHO Tl flux = thallium flux effects in parental CHO cells, counter-screen for KCNQ1 inhibitor project, cell-based, Tl flux. shares compounds with KCNQ1 block. parental CHO-K1, FluxOR thallium flux fluorescence ratio; active compounds read low; zero means no signal rise above baseline. fluorescence ratio (Tl flux) at 10 µM. actives 21% (n = 1,600);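 active = mean of duplicate thallium-flux fluorescence ratios in parental host cells more than 5 SD below the buffer control mean, cut at about 0.38 in these data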;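 note: ratio is peak minus minimum fluorescence divided by baseline fluorescence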
KCNQ1 APC inh = KCNQ1 channel inhibitors, confirmation, orthogonal assay, cell-based, automated electrophysiology; shares compounds with KCNQ1 block; KCNQ1-CHO cells, automated patch clamp current; calls only at 10 µM; actives 20% (n = 490); AID 624120, 2012;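 active = KCNQ1 current drop exceeding 3 SD of negative control wells, seen in both duplicate runs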;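 note: steady state current during a 2 s step from -80 to +40 mV; negative values mean current inhibition and positive values mean potentiation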
KCNQ2 spec = KCNQ2 channel inhibition, selectivity assay for KCNQ1 inhibitor project, cell-based. shares compounds with KCNQ1 block. KCNQ2 cells, FluxOR thallium flux fluorescence. inhibition, % at 10 µM. actives 71% (n = 1,600). AID 651746, 2012;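 active = mean percent inhibition of the KCNQ2 thallium signal more than 5 SD above the buffer-only control wells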;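 note: KCNQ2 expressed in CHO cells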
KCNQ1 KCNE1 spec = KCNQ1/KCNE1 channel inhibition, selectivity assay for KCNQ1 inhibitor project, CHO-K1 cells, thallium flux, FluxOR; shares compounds with KCNQ1 block; FluxOR thallium flux fluorescence; inhibition, % at 10 µM; actives 77% (n = 1,600);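 active = mean percent inhibition of duplicate wells above the buffer-only control mean plus 3 SD of those controls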
Numbers stand for hits; i = inactive; nt = no result given; + = active, no number. A selection: hits, their analogues and other compounds. The true share with any hit is near 4%.

SMILES	KCNK3 inh	hERG rescue	KCNK9 block	KCNQ1 act	PHOSPHO1 inh	KCNQ1 block	KCNQ1 block val	CHO Tl flux	KCNQ2 spec	KCNQ1 KCNE1 spec	others
CCCn1c(CN2CCN(c3cccc(Cl)c3)CC2)nc2c1c(=O)n(C)c(=O)n2C	i	i	i	i	i	7	80.0	i	127.3%	35.5%
COc1ccccc1-c1c(C)nn2c(N3CCCCCC3)cc(C)nc12	i	i	i	i	i	8	i	i	85%	i
Cc1onc(-c2c(F)cccc2Cl)c1C(=O)NCCN1CCNC1=O	i	i	i	i	i	i	nt	nt	nt	nt
COc1ccc(Nc2ccccc2NC(=O)c2ccccc2Br)cc1	i	i	i	i	i	11	89.0	i	94.3%	89.5%
CCC(C)c1ccc(NC(=S)NCc2ccccc2OC)cc1 (stereo unspecified)	i	i	i	i	i	9	61.5	i	69.3%	65.5%
Cc1ccccc1OCCCCn1cnc2ccccc21	i	i	i	i	i	9	136.5	i	100.3%	59.0%	KCNQ1 APC inh=i
Cc1cccc(NC(=O)C2CCN(S(=O)(=O)c3c(C)c(C)cc(C)c3C)CC2)n1	i	i	i	i	nt	6	78	i	77%	177%
Cc1cc2c(NC(=O)Nc3ccc(C(C)(C)C)cc3)cccc2nn1	i	i	i	i	i	7	118.5	i	81.0%	68.0%	KCNQ1 APC inh=i
O=C(COc1ccccc1)NC(NC(=S)Nc1ccccc1O)C(Cl)(Cl)Cl (stereo unspecified)	i	i	i	i	i	9	77.5	i	91.7%	53.0%
Cc1cc(C)c(-c2cc(NC(=O)CSc3n[nH]c(N)n3)n(-c3ccccc3)n2)cc1C	i	i	i	i	i	7	78	i	89%	128%
COc1cc(C2C(C(=O)c3ccc(C)o3)=C(O)C(=O)N2c2cc(C)on2)cc(Br)c1O (stereo unspecified)	i	i	i	i	i	i	nt	nt	nt	nt
CCc1ccccc1NCc1cc(=O)oc2cc(C)ccc12	i	i	i	i	i	i	nt	nt	nt	nt
O=C(O)c1ccc(NS(=O)(=O)c2ccc(C(=O)Nc3ccccc3)cc2)cc1	i	i	i	i	i	i	nt	nt	nt	nt
CC1(C)CC(=O)C=C(NCCc2c[nH]c3ccccc23)C1	i	i	i	i	i	i	nt	nt	nt	nt
Cn1c2c(c(=O)n(C)c1=O)C(C(F)(F)F)(C(F)(F)F)N=C(c1ccc(Cl)cc1)N2	i	i	i	i	i	7	62	i	i	i
COc1cc(NC(=S)N2CCN(c3ccccn3)CC2)cc(OC)c1	i	i	i	i	i	i	nt	nt	nt	nt
NC(=O)c1ccc(NC(=O)Cc2ccc(S(=O)(=O)N3CCCCC3)cc2)cc1	i	nt	nt	nt	nt	nt	nt	nt	nt	nt
CCN(CC)C(C(=O)NC1CCCCC1)c1ccc(C)cc1 (stereo unspecified)	i	i	i	i	i	7	75	i	65%	110%
Cc1ccccc1NC(=O)Nc1ccc(C(F)(F)F)cc1	i	i	i	i	i	6	133.5	i	100.7%	i	KCNQ1 APC inh=i
CN(Cc1ccc(F)cc1)C(=O)c1cccc(S(=O)(=O)N2CCN(c3ccccc3)CC2)c1	i	i	i	i	nt	7	76	i	70%	i
CN(C)c1cc(Nc2ccc(O)cc2)c([N+](=O)[O-])c2nonc12	i	i	i	i	i	i	nt	nt	nt	nt
O=C(CCCCCN1C(=O)c2cccc3cccc(c23)C1=O)NC1CCS(=O)(=O)C1 (stereo unspecified)	i	i	i	i	i	i	nt	nt	nt	nt
Cc1cc(C(F)(F)F)cc(NNC(=O)NC(=O)c2c(F)cccc2Cl)n1	i	i	i	i	i	i	nt	nt	nt	nt
O=C(COC(=O)c1ccccn1)Nc1nc(-c2ccccc2)cs1	i	i	i	i	i	i	nt	nt	nt	nt
COc1ccc(C(=O)C(CCCCC(CN(C)C)C(=O)c2ccc(OC)cc2)CN(C)C)cc1 (stereo unspecified)	i	i	i	i	i	i	nt	nt	nt	nt
SMILES	KCNK3 inh	hERG rescue	KCNK9 block	KCNQ1 act	PHOSPHO1 inh	KCNQ1 block	KCNQ1 block val	CHO Tl flux	KCNQ2 spec	KCNQ1 KCNE1 spec	others
COc1ccc(C(=O)NCCc2cc3c(OC)ccc(OC)c3[nH]c2=O)cc1OC	i	i	i	i	i	i	nt	nt	nt	nt
COc1ccc(OCc2nnc(SCC(=O)Nc3ccc(C)cc3)o2)cc1	i	i	i	i	i	i	nt	nt	nt	nt
O=S(=O)(Nc1cccnc1)c1ccc(Cl)c(C(F)(F)F)c1	i	i	i	i	i	i	nt	nt	nt	nt
Cc1ccc(S(=O)(=O)N2CCN(c3ncnc4scc(-c5ccc(F)cc5)c34)CC2)cc1	i	i	i	i	nt	8	71.5	i	81.0%	i
CC(C)CC(=O)NC(=S)Nc1cccc2nsnc12	i	i	i	i	i	i	nt	nt	nt	nt
CC(NC(=O)Nc1ccc(Br)cc1)C(C)(C)C (stereo unspecified)	i	i	i	i	i	8	60	i	69%	66%
CC1(C(=O)OCC(=O)N2c3ccccc3Sc3ccccc32)CC1(Cl)Cl (stereo unspecified)	i	i	i	i	i	7	122	i	103%	174%	KCNQ1 APC inh=i
OCC1(Cc2ccc(Cl)cc2)CCN(Cc2ccc(F)c(F)c2)CC1	i	i	i	i	i	i	nt	nt	nt	nt
COc1cc2ncc(S(=O)(=O)c3ccccc3)c(N3CCCC(C)C3)c2cc1OC (stereo unspecified)	i	i	i	i	i	11	152	0.28	164%	+
CC(C)N1CCc2c(sc(NC(=S)NC(=O)c3ccccc3)c2C#N)C1	i	i	i	i	i	7	i	i	i	48.5%
COc1ccc(-c2sc(Nc3ccccc3)n[n+]2-c2ccc(F)cc2)c(C)c1C	i	i	i	i	i	16	128	i	99%	134%	KCNQ1 APC inh=+
COc1cc2c(cc1NC(=O)CSc1nnc(COc3ccc(Cl)cc3)n1C)oc1ccccc12	i	i	i	11	i	i	nt	nt	nt	nt
CCCC1CC(=O)OC1(C)C(=O)CSc1n[nH]c(-c2ccccc2)n1 (stereo unspecified)	nt	i	i	i	i	i	nt	nt	nt	nt
CCCCN(C)C(=O)C1CCN(c2ccc(S(=O)(=O)N3CCOCC3)cc2[N+](=O)[O-])CC1	i	i	i	i	nt	i	nt	nt	nt	nt
O=C(NCc1ccco1)C1CCCN(S(=O)(=O)c2ccc(Br)cc2)C1 (stereo unspecified)	i	i	i	i	i	i	nt	nt	nt	nt

Screens (PubChem BioAssay)
